Assay results from ChEMBL document CHEMBL1146521, “Sesquiterpene lactones from Anthemis altissima and their anti-Helicobacter pylori activity” (2003).
In brackets after ≈: the same amount, converted by molar mass. Activity calls are given as the source filed them. The rule behind the calls is not given here.

Key:
Staphylococcus aureus = assay: Antimicrobial activity against Staphylococcus aureus ATCC 6538 after 36 hrs under aerobic condition by microdilution method; assay type: functional; details: ATCC 6538, 36 h
Procedure, shortened: (§1)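 Bacteria grown overnight at 37 °C in tryptone soya broth (~10^9 cells/mL), then diluted in sterile saline to about 1.0 × 10^5 per well. Broth serial microdilution with compounds predissolved in DMSO, at final […]; DMSO ≤1%. Incubated 36 h at 37 °C. MIC = lowest concentration with no visible growth under binocular microscope. Inocula checked on TSA. Controls: DMSO, streptomycin.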

Pseudomonas aeruginosa = assay: Antimicrobial activity against Pseudomonas aeruginosa ATCC 27853 after 36 hrs under aerobic condition by microdilution method; assay type: functional, organism-based; procedure, shortened: as §1
Micrococcus flavus = assay: Antimicrobial activity against Micrococcus flavus ATCC 10240 after 36 hrs under aerobic condition by microdilution method; assay type: functional; details: ATCC 10240, 36 h; procedure, shortened: as §1
Escherichia coli = assay: Antimicrobial activity against Escherichia coli ATCC 35218 after 36 hrs under aerobic condition by microdilution method; assay type: functional; details: ATCC 35218, 36 h; procedure, shortened: as §1
Bacillus cereus = assay: Antimicrobial activity against Bacillus cereus isolate after 36 hrs under aerobic condition by microdilution method; assay type: functional; procedure, shortened: as §1
Helicobacter pylori [1] = assay: Antimicrobial activity against Helicobacter pylori isolates after 3 days under microaerobic condition by microdilution method
Proteus mirabilis = assay: Antimicrobial activity against Proteus mirabilis isolates after 36 hrs under aerobic condition by microdilution method; assay type: functional; procedure, shortened: as §1
Helicobacter pylori [2] = assay: Antimicrobial activity against Helicobacter pylori isolates after 36 hrs under […] condition by microdilution method; assay type: functional

SMILES | MIC (Staphylococcus aureus) [µg/mL] | Activity (Pseudomonas aeruginosa) | MIC (Micrococcus flavus) [µg/mL] | MIC (Escherichia coli) [µg/mL] | MIC (Bacillus cereus) [µg/mL] | MIC (Helicobacter pylori [1]) [µg/mL] | Activity (Proteus mirabilis) | Activity (Helicobacter pylori [2]) | Activity (Helicobacter pylori [1]) | MIC (Proteus mirabilis) [µg/mL]
C=C1C(=O)O[C@H]2CC(=C)[C@@H](O)CC/C(C)=C/[C@@H](O)[C@H]12 [TATRIDIN B] | 50 (≈ 189 µM) | inactive | 50 (≈ 189 µM) | 50 (≈ 189 µM) | 50 (≈ 189 µM) | 50 (≈ 189 µM) | inactive |  |  | 
COc1ccc(-c2oc3cc(O)cc(O)c3c(=O)c2O)cc1 [KAEMPFERIDE] |  | inactive | 50 (≈ 167 µM) |  | 25 (≈ 83.3 µM) | 6.25 (≈ 20.8 µM) | inactive |  |  | 
COc1cc(-c2oc3cc(O)cc(O)c3c(=O)c2O)ccc1O |  | inactive |  |  |  |  | inactive | inactive |  | 
COc1cc(O)c2c(=O)c(O)c(-c3ccc(O)c(O)c3)oc2c1 [RHAMNETIN] |  | inactive |  |  |  | 50 (≈ 158 µM) | inactive |  |  | 
O=C1c2c(O)cc(O)cc2O[C@H](c2ccc(O)c(O)c2)[C@H]1O [(+)-TAXIFOLIN] |  | inactive |  |  |  | 25 (≈ 82.2 µM) | inactive |  |  | 
O=C(/C=C/c1ccc(O)c(O)c1)O[C@@H]1C[C@](O)(C(=O)O)C[C@@H](O)[C@H]1O [CHLOROGENIC ACID] |  | inactive |  |  |  | 6.25 (≈ 17.6 µM) | inactive |  |  | 
O=C1C[C@@H](c2ccc(O)c(O)c2)Oc2cc(O)cc(O)c21 [ERIODICTYOL] |  | inactive |  |  |  | 50 (≈ 173 µM) | inactive |  |  | 
C=C1C(=O)O[C@H]2/C=C(\C)[C@@H](O)CC/C(C)=C/[C@@H](O)[C@H]12 [TATRIDIN A] | 50 (≈ 189 µM) | inactive |  |  | 50 (≈ 189 µM) | 12.5 (≈ 47.3 µM) | inactive |  |  | 
O=c1c(O[C@@H]2O[C@H](CO)[C@@H](O)[C@H](O)[C@H]2O)c(-c2ccc(O)c(O)c2)oc2cc(O)cc(O)c12 [ISOQUERCETIN] |  | inactive |  |  |  | 25 (≈ 53.8 µM) | inactive |  |  | 
C=C1C(=O)O[C@H]2C[C@@]3(C)[C@H](O)CC=C(C)[C@@H]3[C@@H](O)[C@H]12 | 50 (≈ 189 µM) | inactive |  |  | 25 (≈ 94.6 µM) | 12.5 (≈ 47.3 µM) | inactive |  |  | 
C=C1C(=O)O[C@H]2C[C@@]3(C)[C@H](C(C)=CC[C@@H]3O)[C@@H](O)[C@H]12 [ALTISSIN] | 50 (≈ 189 µM) | inactive |  |  | 12.5 (≈ 47.3 µM) | 50 (≈ 189 µM) | inactive |  |  | 
COc1c(-c2ccc(O)c(O)c2)oc2cc(O)cc(O)c2c1=O [3-O-METHYLQUERCETIN] |  | inactive |  | 50 (≈ 158 µM) |  | 12.5 (≈ 39.5 µM) | inactive |  |  | 
COc1ccc(-c2oc3cc(O)c(OC)c(O)c3c(=O)c2OC)cc1O |  | inactive |  |  |  |  | inactive |  |  | 
O=c1c(O)c(-c2ccc(O)c(O)c2)oc2cc(O)cc(O)c12 [QUERCETIN] |  | inactive |  |  | 50 (≈ 165 µM) | 50 (≈ 165 µM) | inactive |  |  | 
C=C1C(=O)O[C@H]2C[C@@]3(C)[C@H](O)CCC(=C)[C@@H]3[C@@H](O)[C@H]12 | 50 (≈ 189 µM) | inactive | 50 (≈ 189 µM) | 50 (≈ 189 µM) | 50 (≈ 189 µM) | 50 (≈ 189 µM) | inactive |  |  | 
O=c1cc(-c2ccc(O)cc2)oc2cc(O)cc(O)c12 |  | inactive |  |  |  |  | inactive |  | inactive | 
CN[C@@H]1[C@H](O[C@H]2[C@H](O[C@H]3[C@H](O)[C@@H](O)[C@H](N=C(N)N)[C@@H](O)[C@@H]3N=C(N)N)O[C@@H](C)[C@]2(O)C=O)O[C@@H](CO)[C@H](O)[C@H]1O [STREPTOMYCIN] | 100 (≈ 172 µM) |  | 100 (≈ 172 µM) | 200 (≈ 344 µM) | 100 (≈ 172 µM) |  |  |  |  | 400 (≈ 688 µM)
